For the experiment, the target named is T1, Adrenergic receptor alpha-2 (Homo sapiens, UniProt P08913+P18825+P18089).
T1 sequence (P08913 whole entry): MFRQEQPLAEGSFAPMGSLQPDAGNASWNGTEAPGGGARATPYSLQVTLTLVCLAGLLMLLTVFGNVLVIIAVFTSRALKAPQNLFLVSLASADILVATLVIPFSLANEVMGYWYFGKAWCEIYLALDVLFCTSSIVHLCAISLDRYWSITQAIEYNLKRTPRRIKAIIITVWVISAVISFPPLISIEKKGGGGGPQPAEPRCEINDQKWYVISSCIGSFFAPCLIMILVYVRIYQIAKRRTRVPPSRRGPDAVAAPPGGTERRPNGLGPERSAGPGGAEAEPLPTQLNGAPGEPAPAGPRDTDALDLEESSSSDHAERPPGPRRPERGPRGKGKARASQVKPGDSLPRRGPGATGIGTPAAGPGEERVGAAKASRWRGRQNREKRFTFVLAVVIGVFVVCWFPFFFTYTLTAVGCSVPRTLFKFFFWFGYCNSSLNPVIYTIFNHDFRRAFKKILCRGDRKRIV
T1 sequence (P18825 whole entry): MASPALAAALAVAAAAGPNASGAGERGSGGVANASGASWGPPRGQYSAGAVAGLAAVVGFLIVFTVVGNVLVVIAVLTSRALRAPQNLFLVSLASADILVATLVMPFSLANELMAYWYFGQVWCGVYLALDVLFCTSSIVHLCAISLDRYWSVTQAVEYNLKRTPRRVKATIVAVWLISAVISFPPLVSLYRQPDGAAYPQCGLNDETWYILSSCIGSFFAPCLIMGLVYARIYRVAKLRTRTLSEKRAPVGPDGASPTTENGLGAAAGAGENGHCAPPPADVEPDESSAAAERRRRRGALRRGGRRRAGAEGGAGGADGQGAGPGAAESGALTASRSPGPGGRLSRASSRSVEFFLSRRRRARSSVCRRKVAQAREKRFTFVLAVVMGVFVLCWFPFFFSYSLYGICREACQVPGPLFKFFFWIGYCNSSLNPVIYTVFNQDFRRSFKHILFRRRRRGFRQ
T1 sequence (P18089 whole entry): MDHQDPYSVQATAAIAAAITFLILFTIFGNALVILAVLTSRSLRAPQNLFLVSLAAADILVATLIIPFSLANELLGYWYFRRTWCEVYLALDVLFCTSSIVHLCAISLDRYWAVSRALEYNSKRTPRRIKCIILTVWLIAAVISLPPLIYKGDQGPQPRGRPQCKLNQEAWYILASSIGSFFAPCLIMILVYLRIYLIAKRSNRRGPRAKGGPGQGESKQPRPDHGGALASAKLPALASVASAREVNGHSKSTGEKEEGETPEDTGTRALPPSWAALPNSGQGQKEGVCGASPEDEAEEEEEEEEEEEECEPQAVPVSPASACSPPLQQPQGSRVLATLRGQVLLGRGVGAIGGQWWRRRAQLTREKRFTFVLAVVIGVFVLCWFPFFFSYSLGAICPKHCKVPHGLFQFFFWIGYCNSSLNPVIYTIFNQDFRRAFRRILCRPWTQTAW
Briefly: Antagonistic activity against Alpha-2 adrenergic receptor in human blood platelets. The class given is functional, tissue-based. In short, it runs like this:
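Human platelet-rich plasma pretreated with 1 mM aspirin. Inhibitor at various concentrations added 1 min before epinephrine (30-100 µM). Primary-wave aggregation measured; IC50 is the molar 50% inhibitory concentration.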

Turning to `CC(c1c[nH]cn1)c1cccc2ccccc12` (stereo unspecified), the IC50 was determined as 4.3 µM.

The IC50 is the concentration at which inhibition is half-maximal. A lower IC50 goes with inhibition by little substance.

The record behind these values is ChEMBL document CHEMBL1129251 (J Med Chem, 1996).
